Shown are actives, neighbours in structure and some others; about 1.7% of the full set was active somewhere.
PLCg1 inh: blocks human PLC-gamma1 enzyme activity | AID 720700 | hit rate 0.84% among 370,000 | P19174 | purified PLC-gamma1, fluorogenic substrate, fluorescence | inhibition, % at 12.2 µM; in the data active = inhibition above about 9.5%
UCH37 DUB inh: blocks the human deubiquitinase UCH37; Q9Y5K5; purified proteasome/UCH37, Ub-AMC cleavage fluorescence; inhibition, % (test concentration not listed); hit rate 0.33% among 330,000; AID 588478;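 active = mean inhibition over replicate wells above about 20%, limit read from the data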;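 also: 0% = compound-free wells with enzyme and 100% = wells lacking proteasome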
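assay system = human UCH37 enzyme supplied as purified proteasome complex | amount = proteasome at 0.15 nM in the dispensed enzyme solution | schedule = 30 min compound-proteasome preincubation then 25 min substrate reaction, room temperature | measured by = fluorescence, ex 355 nm, em 460 nm | benchmarks = no-proteasome wells (full inhibition) and compound-free wells (no inhibition)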
PLC-beta3 inh: PLC-beta3 (human) inhibition, primary screen. Purified PLC-beta3, fluorogenic substrate, fluorescence. inhibition, % at 12.2 µM. hit rate 0.18% among 370,000; in the data active = inhibition above about 11%;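 also: 0% = median of compound wells on plate and 100% = full blocker control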
Target sequence (Q01970 whole entry, looked up): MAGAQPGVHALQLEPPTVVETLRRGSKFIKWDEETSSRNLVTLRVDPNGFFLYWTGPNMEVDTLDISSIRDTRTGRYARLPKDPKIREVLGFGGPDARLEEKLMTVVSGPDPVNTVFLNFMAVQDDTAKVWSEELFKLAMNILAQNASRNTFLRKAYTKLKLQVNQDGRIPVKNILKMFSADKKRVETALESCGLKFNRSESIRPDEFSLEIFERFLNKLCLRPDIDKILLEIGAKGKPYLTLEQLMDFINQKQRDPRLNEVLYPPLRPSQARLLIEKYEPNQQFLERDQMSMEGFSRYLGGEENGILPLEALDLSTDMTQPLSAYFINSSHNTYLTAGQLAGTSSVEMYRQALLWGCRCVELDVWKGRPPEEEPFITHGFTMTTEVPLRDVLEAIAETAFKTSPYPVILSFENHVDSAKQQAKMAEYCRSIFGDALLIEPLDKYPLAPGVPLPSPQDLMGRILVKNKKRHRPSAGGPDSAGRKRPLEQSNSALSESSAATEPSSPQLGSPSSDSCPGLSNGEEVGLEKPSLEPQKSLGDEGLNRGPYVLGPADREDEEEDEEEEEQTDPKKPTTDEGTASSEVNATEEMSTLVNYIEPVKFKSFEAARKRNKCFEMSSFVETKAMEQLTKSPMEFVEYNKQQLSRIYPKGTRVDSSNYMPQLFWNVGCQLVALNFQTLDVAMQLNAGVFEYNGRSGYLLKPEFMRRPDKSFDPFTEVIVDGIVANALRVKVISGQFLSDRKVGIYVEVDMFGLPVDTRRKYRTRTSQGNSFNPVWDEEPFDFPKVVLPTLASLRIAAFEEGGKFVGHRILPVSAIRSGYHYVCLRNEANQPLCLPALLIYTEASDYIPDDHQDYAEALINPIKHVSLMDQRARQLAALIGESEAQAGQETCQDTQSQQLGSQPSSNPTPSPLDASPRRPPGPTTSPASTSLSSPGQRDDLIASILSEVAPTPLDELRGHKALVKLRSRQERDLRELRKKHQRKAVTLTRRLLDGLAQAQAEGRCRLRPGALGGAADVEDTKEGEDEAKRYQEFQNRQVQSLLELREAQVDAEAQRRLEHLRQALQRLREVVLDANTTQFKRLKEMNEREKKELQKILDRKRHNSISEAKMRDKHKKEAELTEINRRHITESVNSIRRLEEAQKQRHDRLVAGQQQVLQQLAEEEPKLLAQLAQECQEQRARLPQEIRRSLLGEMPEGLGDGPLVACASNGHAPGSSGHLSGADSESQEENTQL
Rpn11 block: Rpn11 (human) deubiquitinase inhibition. O00487. inhibition, % at 20 µM. hit rate 0.59% among 360,000. human 26S proteasome, Ub4-pepOG fluorescence polarization; 20S core pre-blocked with epoxomicin. AID 588493;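 active = inhibition at 20 µM, scaled to each plate's controls, above about 33%, limit read from the data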
An asterisk follows results filed as active; · = not tested or not shown.

SMILES	PLCg1 inh	UCH37 DUB inh	PLC-beta3 inh	Rpn11 block
Cc1ccc(S(=O)(=O)NC2=C(N3CCN(Cc4ccccc4)CC3)C(=O)c3ccccc3C2=O)cc1	-0.9	5.6	4.0	-7.3
CNc1ccc(C(=O)OCC(=O)NC(=O)NC2CCCC2)cc1[N+](=O)[O-]	12.7*	4.4	-4.6	14.5
COc1ccc(C=NNc2ccc(S(=O)(=O)Nc3ccccc3C(=O)O)cc2[N+](=O)[O-])c(OC)c1	·	31.5*	·	-10.0
Cc1ccc(-c2nnc(SC(C)C(=O)NCC3CCCO3)nc2-c2ccc(C)cc2)cc1 (stereo not drawn)	0.9	2.0	0.5	-11.3
Nc1ccc(OCCCc2c(N)nc(N)nc2N)cc1	0.7	·	-5.3	80.8*
O=C(COC(=O)c1ccc([N+](=O)[O-])o1)NCCCc1ccccc1	-7.0	20.1*	-15.4	-0.4
Cc1ccc[n+](-c2[nH]c(=O)sc2C=N/N=C(\[O-])CCn2c3ccccc3c3ccccc32)c1	·	2.5	·	·
Cc1ccc(-c2ccc(C=Nn3cnnc3)o2)cc1Cl	·	-20.0	·	·
CC(=O)ON=Cc1c(N2CCOCC2)n(C)c2ccccc12	·	6.0	·	·
CSc1ccc(C=NNc2ccc(S(=O)(=O)Nc3ccccc3C(=O)O)cc2[N+](=O)[O-])cc1	2.4	22.4*	0.2	-13.3
Oc1oc(-c2ccccc2Br)nc1C=Nc1ccccn1	·	8.4	·	·
COc1ccc(NC(=O)CC(C)=NNC(=O)C(=O)NC(C)C)c(OC)c1	·	-0.9	·	·
Nc1cc(=O)[nH]c(SCC(=O)Nc2cc(S(=O)(=O)N3CCOCC3)ccc2Cl)n1	-0.4	3.9	2.5	-5.2
Cc1ccc(Cn2ccc(=O)c(OCc3c(Cl)cccc3Cl)c2C)cc1	2.5	24.9*	-1.7	7.1
O=C(O)CCCCCn1c(SCC(=O)c2ccc(O)c(O)c2)nc2ccsc2c1=O	11.1*	11.1	2.6	-6.4
COc1ccccc1C=NNC(=O)CC(=O)NC1CCCCC1	·	0.1	·	·
O=C(CSc1ncn[nH]1)Nc1nc(-c2ccccc2)cs1	-0.5	28.4*	-0.1	3.5
CC(C)CC1=C/C(=C/c2ccc(-c3ccccc3)o2)C(=O)O1	-27.9	-53.9	-30.1	53.2*
CC(=O)Nc1c(O)nc(SCC(=O)Nc2c(C)cccc2C)[nH]c1=O	11.8*	2.3	11.5*	-0.6
CCCSc1nc2sc3c(c2c(=O)[nH]1)CCN(Cc1ccccc1)C3	·	-130.6	·	65.4*
CC(C)(C)C(=O)Nc1ccc(N2CCN(c3ccc(C(F)(F)F)cn3)CC2)nc1	3.1	-16.0	-4.0	4.3
COc1ccc(-c2ccc(C3C(C#N)=C(N)Oc4n[nH]c(C)c43)o2)cc1 (stereo not drawn)	-161.2	6.4	-229.0	73.2*
Cc1nnc(C)n1N=Cc1cccnc1	·	5.3	·	·
CC(=NN=C(N)N)c1ccc(Cl)c(Cl)c1	·	11.8	·	·
COc1cc(C=NNC(=O)Cc2ccccc2)cc([N+](=O)[O-])c1O	·	21.9*	·	·
SMILES	PLCg1 inh	UCH37 DUB inh	PLC-beta3 inh	Rpn11 block
Cc1ccc(SCc2cc(=O)[nH]c(N3CCN(C)CC3)n2)cc1	-2.0	27.5*	-0.3	1.7
O=C1c2cccc(OCc3ccc(F)cc3)c2CCN1Cc1ccc(F)cc1	11.3*	3.4	4.5	5.9
O=C1Cc2ccccc2C(=O)N1	10.7*	·	-0.5	·
CC(C)Oc1ccc(C(CCN)C2CCCCC2)cc1 (stereo not drawn)	11.8*	·	-3.8	-1.9
CCc1ccc(N=C2NC(=O)/C(=C/c3cc(OC)c(OC)c(OC)c3)S2)cc1	-24.3	2.2	-33.9	-5.9
Brc1ccc(OCCCCCN2CCOCC2)cc1	9.7*	1.6	4.9	0.4
COc1ccc(OC)c(C(c2nnnn2CCc2ccccc2)N2CCN(c3ccccc3)CC2)c1 (stereo not drawn)	10.8*	3.1	2.8	-1.8
Cc1noc(C)c1COc1ccc(C(=O)OCc2nnc(-c3ccc(Cl)cc3)o2)cc1	12.2*	0.8	-1.0	3.5
CC(C)(NO)/C(=N/O)c1cccs1	8.5	·	11.8*	0.4
CC(C)n1cc(C(=O)N2CCCC(N3CCN(c4ccc(F)cc4)CC3)C2)cn1 (stereo not drawn)	2.9	-2.5	-3.6	2.2
Br/C(C=NN1CCN(c2ccccc2)CC1)=C\c1ccccc1	·	4.4	·	·
Cc1[nH][nH]c(=O)c1C(c1ccc(-c2ccccc2C(=O)O)o1)c1c(C)[nH][nH]c1=O	1.4	24.0*	-2.1	-0.5
Cc1ccc2c(c1)N(S(=O)(=O)c1ccc(CN3C(=O)c4cccnc4C3=O)s1)CCO2	11.8*	3.5	-4.2	-0.3
